Reference: paper PMC9632315 (The Oncologist, 2022)
Where “and” joins values, the source holds several entries; their conditions need not be identical. Equal values may be shown once.

How the values were obtained:
[1] = test system: plasma kynurenine production; details: cited from earlier work
[2] = Epacadostat plasma pharmacokinetics, noncompartmental analysis; assay type: in vivo, human; details: steady state cycle 1/day 8; for AUC / half-life / Tmax: human, plasma, oral; for AUC: AUC0-τ; for half-life: t ½; for Tmax: t max, median (range)
Procedure, shortened: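 Test compound 100 mg oral bid (B, C); pembrolizumab 200 mg IV q3w. A: oxaliplatin 85, leucovorin 400, 5-FU 400 mg/m2 bolus then 1200 mg/m2 per day over 46 h; days 1, 15, 28-day cycles. B: nab-paclitaxel 125, gemcitabine 1000 mg/m2; days 1, 8, 15, 28-day cycles. C: paclitaxel 200 mg/m2, carboplatin AUC 6; day 1, 21-day cycles.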

IDO1 = details: patients with advanced solid tumors; cited from earlier work
[3] = stated without reference; cited from earlier work
advanced melanoma = details: patients with advanced melanoma; median follow-up of 12.4 months; cited from earlier work
[4] = group A, mFOLFOX6, individual value (n ≤ 2)
[5] = group C, paclitaxel and carboplatin, individual values (n ≤ 2)
[6] = group D, pemetrexed and platinum agent, individual value (n ≤ 2)
[7] = group G, 5-FU and platinum agent, individual values (n ≤ 2)
[8] = 100 mg twice daily, group B, nab-paclitaxel and gemcitabine, individual value (n ≤ 2)

For `NS(=O)(=O)NCCNc1nonc1C(=NO)Nc1ccc(F)c(Br)c1` [Epacadostat], the maximally tolerated dose [1] is listed as 600 mg BID, the “epacadostat dose required for suppression of plasma kynurenine production” value ([1]; in combination with pembrolizumab, retrospective analysis) is listed as 600 mg BID and the CLss/F [2, 4] is listed as 81.7 L/h. For the same compound, the CLss/F ([2]; group B, nab-paclitaxel and gemcitabine, individual value (n ≤ 2)) was 82.6 L/h, the AUC0-τ [2, 5] was 2.44 µM·h and the CLss/F [2, 5] was 70.4 L/h and 93.5 L/h. The “t ½” value [2, 5] was 2.62 h and 1.07 h, the AUC0-τ [2, 6] was 1.81 µM·h and the CLss/F [2, 6] was 126 L/h. The AUC0-τ [2, 7] was 2.81 µM·h, the CLss/F [2, 7] was 76.8 L/h and 81.3 L/h and the “t ½” value [2, 7] was 1.30 h. The AUC [2, 8] was 2.76 µM·h, the AUC ([2]; 100 mg twice daily, group C, paclitaxel and carboplatin, individual values (n ≤ 2)) was 3.24 µM·h and the half-life [2, 8] was 1.42 h. It also gave an AUC [2, 4] of 2.79 µM·h, an AUC [2, 7] of 2.97 µM·h and a Tmax ([2]; group A, mFOLFOX6, N=6) of 2.9 h. The Tmax ([2]; group F, gemcitabine and platinum agent, N=7) was 2.1 h, the Tmax ([2]; group G, 5-FU and platinum agent, N=8) was 3.1 h and the half-life [2, 4] was 1.78 h. The half-life [2, 6] was 1.3 h, the half-life [2, 7] was 1.35 h and the “metabolism of tryptophan to kynurenine, whole blood assays” value (IDO1) was “effectively inhibits”. The “percentage decrease in kynurenine levels from baseline to day 15” value (IDO1) was “dose dependent” and the clearance mechanism [3] was “cleared predominantly by hepatic glucuronidation”.
In the case of `Nc1nc2[nH]cc(CCc3ccc(C(=O)N[C@@H](CCC(=O)O)C(=O)O)cc3)c2c(=O)[nH]1` [pemetrexed, Pemetrexed, reference compound], the clearance mechanism [3] is given as “cleared by renal excretion”.
In the case of “placebo plus pembrolizumab: ECHO-301/KEYNOTE-252 control arm: placebo plus the PD-1 inhibitor pembrolizumab”, the “OS (median)” value (advanced melanoma) is listed as “not reached”.
